Compounds with a hit are over-represented: about 1.2% of the library has one in this group of screens.
procasp3 activ: activates human procaspase-3; recombinant procaspase-3 D3A, Ac-DEVD-pNA absorbance 405 nm; hit rate 0.11% among 330,000; activation, % at 8.5 µM; P42574;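 active = activation above the mean of all tested compounds plus 3 SD, cut at about 21% in these data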;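 note: 0% = DMSO alone and 100% = DMSO wells spiked with extra 5 µM PC-3 D3A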
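Test system: Procaspase-3 D3A mutant, all three cleavage aspartates alanine | Dosing: Single dose, 8.5 µM nominal compound, 0.8% DMSO | Schedule: 1 h preincubation, 2 h reaction | Technique: 405 nm absorbance of p-nitroaniline, reads at 0 and 120 min | Repeats: One well per compound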
TPT1 inh: C. albicans TPT1 enzyme inhibition; recombinant caTPT1, FP RNA substrate dephosphorylation; inhibition, % at 5 µM; hit rate 0.81% among 300,000; AID 1962;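 active = inhibition above the mean of all tested compounds plus 3 SD, set per screening campaign, cut at about 24% in these data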;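 note: plate controls were DMSO alone for no effect and ferristatin control at 100 nM for full effect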
proCasp7 act: activates human procaspase-7, counter-screen for procaspase-3 activators | hit rate 0.093% among 330,000 | activation, % at 8.5 µM | recombinant procaspase-7, Ac-DEVD-pNA absorbance 405 nm; D23A/D198A/D206A triple mutant, cannot self-cleave; scale: DMSO 0, 5 µM enzyme 100 | P55210;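 active = percent activation above the screen-wide mean plus 3 SD, cut at about 25% in these data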
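Test system: Procaspase-7 triple mutant (PC-7 D3A). Also added: Ac-DEVD-pNA substrate, 400 µM as added. Schedule: 1 h enzyme–compound preincubation and 2 h substrate reaction, both 25 °C. Signal: p-Nitroaniline absorbance at 405 nm, read at 0 and 120 min. Control set: low DMSO alone, high DMSO plus 5 µM PC-7.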
IDE cell inh: cellular human IDE inhibition; hit rate 0.41% among 320,000; AID 434962; inhibition, % at 5.59 µM; HEK cells, FAbetaB cleavage, fluorescence polarization; P14735;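 active = percent inhibition above the average of all tested compounds plus 3 SD, set per screening campaign, cut at about 16% in these data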;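 note: IDE supplied by intact live HEK cells; FP after avidin binding of uncleaved biotin substrate so inhibition keeps polarization high; 0% = DMSO wells and 100% = 60 µM reference IDE inhibitor Ii1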
Target sequence (P14735 whole entry, looked up): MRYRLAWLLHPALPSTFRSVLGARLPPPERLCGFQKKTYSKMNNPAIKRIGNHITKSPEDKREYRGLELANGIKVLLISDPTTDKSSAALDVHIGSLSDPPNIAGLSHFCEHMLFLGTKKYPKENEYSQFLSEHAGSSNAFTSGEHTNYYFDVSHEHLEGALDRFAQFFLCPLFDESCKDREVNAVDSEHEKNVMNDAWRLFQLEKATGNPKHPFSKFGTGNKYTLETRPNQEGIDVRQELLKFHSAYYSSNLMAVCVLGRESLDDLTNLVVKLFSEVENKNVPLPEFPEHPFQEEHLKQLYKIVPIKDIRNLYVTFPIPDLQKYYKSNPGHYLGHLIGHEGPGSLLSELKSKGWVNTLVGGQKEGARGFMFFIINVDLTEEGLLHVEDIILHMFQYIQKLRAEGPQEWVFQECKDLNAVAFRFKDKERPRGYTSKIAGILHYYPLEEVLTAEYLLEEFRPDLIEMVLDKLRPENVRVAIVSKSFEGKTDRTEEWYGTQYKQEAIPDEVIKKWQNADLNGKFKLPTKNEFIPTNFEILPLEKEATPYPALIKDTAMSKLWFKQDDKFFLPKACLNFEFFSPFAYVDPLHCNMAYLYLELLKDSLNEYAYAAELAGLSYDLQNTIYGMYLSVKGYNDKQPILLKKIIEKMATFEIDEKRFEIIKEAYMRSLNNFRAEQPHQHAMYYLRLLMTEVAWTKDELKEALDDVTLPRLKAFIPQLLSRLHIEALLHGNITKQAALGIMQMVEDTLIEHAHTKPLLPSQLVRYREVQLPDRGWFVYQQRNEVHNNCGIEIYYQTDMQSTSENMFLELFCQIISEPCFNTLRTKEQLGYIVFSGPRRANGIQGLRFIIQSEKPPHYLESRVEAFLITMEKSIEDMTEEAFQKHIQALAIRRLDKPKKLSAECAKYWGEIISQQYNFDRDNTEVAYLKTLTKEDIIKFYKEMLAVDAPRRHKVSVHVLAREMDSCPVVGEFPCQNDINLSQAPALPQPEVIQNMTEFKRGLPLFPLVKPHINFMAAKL
IDE cell activ: boosts human insulin-degrading enzyme activity in HEK cells. P14735. FAbeta-B cleavage, fluorescence polarization; 0% vehicle, 100% cell-free pure enzyme wells. activation, % at 5.96 µM. hit rate 0.073% among 340,000. AID 493087;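 active = activation above the mean of all tested compounds plus 3 SD, set per screening campaign, cut at about 17% in these data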
TPT1 inh confirm: confirmation of Candida albicans TPT1 inhibitors. shares compounds with TPT1 inh. recombinant caTPT1, fluorescence polarization, RNase T1 coupled. inhibition, % at 5 µM. hit rate 74% among 2,400. AID 2149;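 active = inhibition above the primary screen limit, the mean inhibition of all tested compounds plus 3 SD, cut at about 25% in these data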
RNase T1 counter: RNase T1 inhibition in TPT1 counter-screen | shares compounds with TPT1 inh | RNase T1 cleavage, fluorescence polarization, 1536-well | inhibition, % at 5 µM | hit rate 83% among 2,400 | AID 2153;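 active = inhibition above the solvent-only control well mean plus 3 SD, limit set per screening run, cut at about 23% in these data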;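 note: plate controls were DMSO wells with enzyme for no effect and wells without RNase T1 for full effect; inhibitors block cleavage so intact labeled substrate keeps polarization high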
* = called active by the depositor; · = no result shown; + = active, no number.

SMILES	procasp3 activ	TPT1 inh	proCasp7 act	IDE cell inh	IDE cell activ	TPT1 inh confirm	RNase T1 counter
Cc1nc(C(=O)O)nn1-c1cc(Cl)ccc1Cl	-1	3	5	-1	-4	·	·
COCCn1c(N)c(C#N)c2nc3ccccc3nc21	-2	0	-8	7	-4	·	·
Cc1ccc(-n2cccc2/C=C2/C(=N)N3C(=NC2=O)SN=C3S(C)(=O)=O)cc1Cl	-13	32*	4	-4	4	35*	48*
CCc1ccc(C2C(C#N)=C(N)SC(N)=C2C#N)cc1	-15	106*	-26	4	-4	73*	86*
CC(=O)N1N=C(c2ccccc2)CC1c1cccs1 (stereo not drawn)	·	·	·	·	-2	·	·
O=C(c1ccco1)N1CCN(C(=O)c2cccc3c2C(=O)N(C2CCCCC2)C3)CC1	0	27*	-4	5	2	20	26*
Oc1cccc(Nc2c3ccccc3nc3ccccc23)c1	-12	54*	-9	-5	0	4	11
CN(c1ccccc1)S(=O)(=O)c1cccc(C(=O)OCC(=O)Nc2ccc(C(N)=O)cc2)c1	6	·	3	2	-2	·	·
Cc1csc(Nc2ccccc2)n1	1	+	0	2	7	3	9
CC1=C(C(=O)c2ccccc2)C(c2ccc(N3CCOCC3)cc2)NC(=O)N1 (stereo not drawn)	1	28*	-5	1	2	39*	51*
O=C1NC(=S)S/C1=C\c1cc(Cl)ccc1Cl	·	·	·	·	7	·	·
Cc1cccc(/N=C/c2nc(-c3ccccc3Br)oc2O)n1	1	3	-9	-2	6	·	·
CCOc1ccc(-c2nc(C#N)c(N3CCN(C)CC3)o2)cc1	-3	76*	-3	-3	0	5	5
CNc1ccc(Br)cc(C(=O)/C=C/c2cccc(Cl)c2Cl)c1=O	·	·	·	·	-5	·	·
NC1=NC(=O)/C(=C/c2cc(Br)c(O)c(Br)c2)S1	-8	37*	-19	14	-5	49*	62*
Cc1ccc2c(-c3csc(N)n3)c[nH]c2c1	-1	26*	-4	8	·	15	27*
COc1ccc(S(=O)(=O)N2CCC(N3CCN(c4ccccc4OC)CC3)CC2)cc1	-5	-5	-6	-4	-1	·	·
Cc1c(C(=O)N/N=C/c2ccccc2)[nH]c2ccc(Cl)cc12	4	3	1	2	-4	·	·
Nc1ccc2c(c1)CCC2=O	-4	24*	10	1	10	18	28*
COc1ccc(-n2c(O)c(/C=N/NS(=O)(=O)c3ccc(C)cc3)c3ccccc3c2=O)cc1OC	-2	109*	-4	5	-32	70*	86*
Oc1ccccc1N=Nc1nc(-c2ccccc2)c(-c2ccccc2)[nH]1	-8	46*	-1	-4	13	58*	69*
O=C(O)/C=C\c1cccc(-n2nnnc2SCc2ccccc2F)c1	6	-1	2	7	-1	·	·
Nc1c(C(=O)N/N=C/c2ccc(F)cc2)oc2nc(-c3ccccc3)cc(-c3ccco3)c12	-1	34*	3	0	7	109*	112*
CC(C#N)(Cc1ccccc1)Nc1ccccc1 (stereo not drawn)	7	2	7	2	-3	·	·
Cc1csc(Nc2ccc(C(=O)O)cc2)n1	1	14	-2	-4	10	·	·
SMILES	procasp3 activ	TPT1 inh	proCasp7 act	IDE cell inh	IDE cell activ	TPT1 inh confirm	RNase T1 counter
O=c1c2c(nc3nc(NCc4cccc5ccccc45)[nH]n13)CCC2	-7	-1	-6	3	5	·	·
C#CCOCCOCCOCCNc1nc(N2CCN(C(=O)CCCCCCCCCCNC(=O)[C@H](CO)n3cc(CCCSC)nn3)CC2)nc(N2CCN(C(=O)CCCCCCCCCCNC(=O)[C@H](CCCCN)n3cc(C[C@@H](C)CC)nn3)CC2)n1	8	-3	-7	-2	·	·	·
O=C(NC1CCSC1=O)c1cccc(Cl)c1 (stereo not drawn)	4	31*	2	9	-2	6	8
Cc1ccc(NC(=O)/C(C#N)=C/c2ccc(C)s2)c(C)c1	3	-4	-13	0	-7	·	·
COc1cc(OC)c(C(=O)OCC(=O)NCCc2ccccc2)cc1OC	-5	72*	5	-2	-2	1	6
COc1cccc(N=C2SC(CC(=O)Nc3ccccc3)C(=O)N2Cc2ccccn2)c1 (stereo not drawn)	-8	-2	-2	-1	5	·	·
NNc1nc(-c2ccccc2Cl)nc2ccccc12	-20	31*	-29	1	0	20	33*
CCOC(=O)Cn1cnc2sc3c(c2c1=O)CCC3	5	36*	3	-2	1	15	23*
CCN=C1S/C(=C\c2ccc(O)c(OCC)c2)C(=O)N1CC	-15	1	-19	5	-9	·	·
CCN(CC)c1ccc(/C=N/N2C(=O)c3ccccc3C2=O)c(O)c1	-10	45*	-31	3	0	10	12
COc1ccccc1N(CC(=O)NC1CCCC1)C(=O)CNC(=O)c1cccs1	-5	0	10	-2	0	·	·
COc1cccc(CN(CCC(C)C)S(=O)(=O)c2cc(Br)ccc2Br)c1	·	·	·	·	2	·	·
CC1(C)C(=O)Nc2ccccc2N1C(=O)COC(=O)COc1ccc(C#N)cc1	-12	-2	2	-1	7	·	·
Cc1cc(/C=C2\SC(=S)N(C)C2=O)c(C)n1-c1ccc(O)cc1	·	120*	-1	15	-20	129*	129*
Cc1sc(-n2c(C)cc(/C=C3\SC(=S)NC3=O)c2C)c(C#N)c1C	-6	45*	-5	3	2	60*	75*
COc1ccc(N/C=C/c2nc(SC)nnc2C)cc1	-12	111*	-7	4	-13	108*	111*
CCOC(=O)/C(C#N)=C\c1cc(C)n(-c2ccccc2)c1C	-1	1	9	3	8	·	·
COc1ccc(Cl)cc1NC(=O)CSc1nc2ccsc2c(=O)n1CC1CCC(C(=O)O)CC1 (stereo not drawn)	-3	2	0	-4	6	·	·
CCOc1ccc(/C=C/C(=O)c2cc(Br)ccc(=O)c2O)cc1	-9	24*	-10	0	-4	32*	41*
